Diaph act CS – counter-screen for diaphorase-based assays: diaphorase activators and chemical reducers | Diaphorase/resazurin coupled assay, resorufin fluorescence, 16 min; active compounds read high; 1 = vehicle wells, 0 = NADH-free wells | activation factor at 20 µM | 190,000 tested, 0.005% active | AID 1229;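 active means diaphorase activity raised at least twofold by the compound at 20 µM; inactive means activation factor below 2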
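test system = bacterial diaphorase enzyme (C. kluyveri) | quantity = enzyme 0.07 U/mL final | reagent = NADH substrate 0.114 mM plus resazurin dye 0.1 mM, final | incubation = 16 min enzyme reaction, ambient temperature | buffer or medium = HEPES pH 7.4 buffer with MgCl2 and Tween 20 | signal = fluorescence of resorufin, 544 nm excitation, 590 nm emission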
NCF1 inh – inhibitors of human p47phox binding; P14598; p47phox/p22phox peptide binding, fluorescence polarization, 2 h; inhibition, % at 24.7 µM; 220,000 tested, 0.53% active;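 active means inhibition above about 30%, limit read from the data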;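 further: 0% = p47phox with labelled peptide and 100% = labelled peptide alone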
PMI act hi M6P – increases human PMI activity with near-saturating mannose 6-phosphate; activation factor at 20 µM; AID 1216; coupled PMI enzyme assay, resazurin fluorescence, 20 min; active compounds read high; 1 = untreated enzyme, 0 = substrate-free blank; 190,000 tested, 0.34% active; P34949;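 active means activation factor of 2 or more at 20 µM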
Target sequence (P34949 whole entry, looked up): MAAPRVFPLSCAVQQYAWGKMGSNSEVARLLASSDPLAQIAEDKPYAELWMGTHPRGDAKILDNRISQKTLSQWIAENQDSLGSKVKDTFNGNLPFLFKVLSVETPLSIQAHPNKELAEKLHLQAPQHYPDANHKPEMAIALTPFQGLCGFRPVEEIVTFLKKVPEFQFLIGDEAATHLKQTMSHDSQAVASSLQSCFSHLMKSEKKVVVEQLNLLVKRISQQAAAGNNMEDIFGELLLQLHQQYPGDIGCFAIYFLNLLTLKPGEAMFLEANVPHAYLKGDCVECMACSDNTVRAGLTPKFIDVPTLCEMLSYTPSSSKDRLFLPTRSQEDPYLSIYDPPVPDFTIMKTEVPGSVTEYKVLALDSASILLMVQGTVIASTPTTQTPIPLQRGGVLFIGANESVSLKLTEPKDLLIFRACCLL
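test system = human PMI in coupled enzyme assay | medium = HEPES-buffered pH 7.4 with magnesium and detergent | also added = 1.0 mM mannose-6-phosphate substrate with 0.22 mM NADP+ | compound = 20 µM single dose | times = 20 min incubation at room temperature | measured by = resorufin fluorescence (Ex 544/Em 590 nm) from resazurin via diaphorase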
GSH fluor – GSH bead compound fluorescence profile | fluorescence (KMESF) at 10 µM | 190,000 tested, 0.25% active | GSH beads flow cytometry, compound fluorescence 488/530 nm; active compounds read high; in the data active means fluorescence above about 89;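 further: glutathione beads carrying GST-tagged Bcl family fusion proteins plus one bare bead set; values are compound well signal with DMSO vehicle wells as background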
Avidin bead fluor – compound fluoresces at 488/530 nm on avidin beads | AID 1775 | compound fluorescence 488/530 nm, flow cytometry; active compounds read high | 220,000 tested, 0.38% active | fluorescence (KMESF) at 10 µM; in the data active means fluorescence above about 47
PMI act – activators of human phosphomannose isomerase. P34949. purified human PMI, coupled resazurin fluorescence, 20 min; active compounds read high; 1 = vehicle control, 0 substrate-free wells. activation factor at 20 µM. 190,000 tested, 0.005% active;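 active means activation factor of 2 or more at 20 µM, relative to plate controls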
The depositor's hits bear a star; . = no result given. Sampled rows, rich in hits. Any-hit rate of the full collection: about 1.4%.

SMILES | Diaph act CS | NCF1 inh | PMI act hi M6P | GSH fluor | Avidin bead fluor | PMI act
O=C(O)CN1C(=O)CCS(=O)c2ccccc21 (centres undefined) | 0.9 | -6 | 0.9 | 14 | 6 | 0.9
CCOC(=O)C1=C(C)NC2=C(C(=O)CC(C)(C)C2)C1c1coc2ccccc2c1=O (centres undefined) | 0.8 | 8 | 1.1 | 19 | 60* | 1.1
[O-]C1=N/[N+](=C/c2ccccc2)CC1 | . | 0 | . | . | 11 | .
COc1cccc(-n2c(C)nnc2SCC#N)c1 | 0.9 | -1 | 1 | 6 | 7 | 1.2
COc1cc(C)ccc1OCCCCOc1ccccc1C(C)=O | 0.8 | -4 | 1 | 17 | 16 | 0.9
Nc1nnc(CC(c2ccccc2)c2ccccc2)s1 | 0.9 | -9 | 1 | 12 | 6 | 0.9
C=CCn1c(-c2ccco2)n[nH]c1=S | 0.7 | 32* | 0.7 | 4 | 8 | 0.9
CC(=O)NC12CC3CC(C1)CC(C(=O)OCC(=O)Nc1ncc(Cl)c(C)c1Cl)(C3)C2 | 0.8 | 17 | 0.9 | 262* | 8 | 1
CCCCCOC(=O)CSc1nnc(-c2cc(OC)c(OC)c(OC)c2)o1 | 0.8 | 31* | 0.8 | 45 | 4 | 0.8
Cc1cccc(N(CC(=O)N/N=C/c2cc([N+](=O)[O-])ccc2Cl)S(C)(=O)=O)c1C | 0.8 | -15 | 0.9 | 8 | 49* | 0.9
CC(=O)NNC(=S)NCCc1ccccc1 | 1 | 1 | 1 | 12 | 96* | 1
C/C(=N\O)c1ccc2c(c1)CC(C)O2 (centres undefined) | . | -6 | . | . | 6 | .
O=C(O)CCCC(=O)NCc1c(Cl)cccc1Sc1ccc(Cl)cc1 | . | 34* | . | . | 8 | .
CCCNS(=O)(=O)c1ccc(-n2cnnn2)c(OC)c1 | . | -6 | . | 16 | 10 | .
CCSc1cc(C2C(C(=O)OC)=C(C)NC3=C2C(=O)CCC3)c(C)o1 (centres undefined) | 0.9 | -4 | 2.1* | 21 | 18 | 1.1
O=C(O)c1ccccc1Nc1ccccc1C(=O)O | 0.9 | -11 | 1 | 21 | 16 | 1
NC(=O)N1CCC2(CC1)NC(=O)N(c1ccccc1)N2 | 0.9 | -21 | 2.5* | 11 | 11 | 1.6
C#CCN1C(=O)S/C(=C/C=C/c2ccc(N(C)C)cc2)C1=O | 0.8 | 44* | 0.7 | 5 | 16 | 1
CC(=O)ONC(=Nc1ccccc1)c1nonc1N | . | -5 | . | . | 7 | .
CC(C)N(Cc1nc(-c2ccccc2)no1)C(=O)c1ccc(Cl)cc1 | 0.8 | 59* | 1 | 21 | 8 | 0.9
Cc1nnc(SCc2ccccn2)n(N)c1=O | 0.9 | -5 | 0.8 | 10 | 4 | 1
Cc1cccc(-n2ncc(C#N)c2N)c1 | 0.9 | 172* | 0.9 | 22 | 20 | 0.9
Cc1ccc(C(=O)OCC(=O)c2cc(C)n(CC3CCCO3)c2C)cc1 (centres undefined) | 1 | 59* | 1.1 | 15 | 9 | 1
CCc1ccc(S(=O)(=O)NCCc2cn3ccc(C)cc3n2)s1 | 1 | 2 | 1.1 | 19 | 7 | 1
O=C(O)c1cccc(N/N=C/c2cccnc2)c1 | 1 | -17 | 2.5* | 19 | 10 | 2*
Cc1ccc(NS(=O)(=O)c2ccc(CCC(=O)O)cc2)cc1 | 0.8 | -12 | 0.9 | 13 | 9 | 0.9
Cc1ccc(SCC(=O)Nc2ccc(N3CCN(C)CC3)c(F)c2)cc1 | 0.8 | -11 | 0.9 | 24 | 29 | 0.9
COC(=O)CCC/C=C1/SCC(NC(=O)c2ccccc2)C1NC(C)=O (centres undefined) | 1 | 4 | 1.1 | 21 | 6 | 1
COc1cc(SC)ccc1C(=O)NCc1ccc(C)cc1 | 0.8 | -4 | 0.9 | 12 | 31 | 0.9
Cc1ccc(N/N=C/c2ccc(N3CCOCC3)cc2)cc1C | 0.9 | -9 | 2* | 17 | 23 | 1.2
